Laboratory results taken from ChEMBL document CHEMBL1137387, “Structural determinants of opioid activity in derivatives of 14-aminomorphinones: effects of changes to the chain linking of the C14-amino group to the aryl ring” (J Med Chem, 2006).
The source made the active and inactive calls. The calls are words filed in the database; no cut-off is given here.

Assays:
[1] = target: T1, Mu-type opioid receptor (Homo sapiens, UniProt P35372); test: Activity at human recombinant mu opioid receptor expressed in CHO cells assessed as stimulation of [35S]GTP-gamma-S binding relative to DAMGO; format: functional, cell-based
How it was run: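 Membranes of CHO cells transfected with recombinant human MOR were assayed for stimulation of [35S]GTPγS binding. Efficacy is expressed against the standard DAMGO. Values are means of five or six experiments.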

[2] = target: T2, Delta-type opioid receptor (Homo sapiens, UniProt P41143); test: Activity at human recombinant delta opioid receptor expressed in CHO cells assessed as stimulation of [35S]GTP-gamma-S binding; format: functional, cell-based
[3] = target: T1, Mu-type opioid receptor; test: Displacement of [3H]DAMGO from human recombinant mu opioid receptor expressed in CHO cells; format: cell-based
How it was run: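 Competition binding used membranes of CHO cells transfected with recombinant human MOR, with [3H]DAMGO as the selective radioligand. Affinity is reported as Ki (nM).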

[4] = target: T3, Kappa-type opioid receptor (Homo sapiens, UniProt P41145); test: Displacement of [3H]U-69593 from human recombinant kappa opioid receptor expressed in CHO cells; format: cell-based
[5] = target: T2, Delta-type opioid receptor; test: Displacement of [3H]Cl-DPDPE from human recombinant delta opioid receptor expressed in CHO cells; format: cell-based
[6] = organism: Cavia porcellus; test: Selectivity for guinea pig mu opioid receptor over delta opioid receptor
[7] = target: Opioid receptor (mu and kappa) (Cavia porcellus) (UniProt P41144+P97266); test: Selectivity for guinea pig mu opioid receptor over kappa opioid receptor; format: protein assay
[8] = target: Mu-type opioid receptor (Cavia porcellus, UniProt P97266); test: Displacement of [3H]DAMGO from mu opioid receptor in guinea pig brain homogenate; format: tissue-based
[9] = target: Kappa-type opioid receptor (Cavia porcellus, UniProt P41144); test: Displacement of [3H]U-69593 from kappa opioid receptor in guinea pig brain homogenate; format: tissue-based
[10] = tested on: Mus musculus; test: Agonist activity in mouse tail withdrawal assay at 1 mg/kg relative to morphine; format: functional
How it was run: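 Antinociception in mice was measured as tail withdrawal from 50 °C water, with a test dose of 1 mg/kg compared against morphine. In a separate arm, the morphine antinociceptive dose–effect curve was determined after 24 h pretreatment to probe delayed MOR antagonism.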

[11] = target: T1, Mu-type opioid receptor; test: Inhibition of DAMGO-stimulated [35S]GTP-gamma-S binding to mu opioid receptor expressed in C6 cells at 100 nM; format: functional, cell-based
How it was run: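 C6 membranes expressing MOR were preincubated with ligand (100 nM) or vehicle in Tris-HCl buffer for 1 h at 25 °C. They were then centrifuged, resuspended, held at 37 °C to dissociate weakly bound ligand, recentrifuged and washed twice more. Washed membranes (15 µg) were incubated 1 h at 25 °C with increasing DAMGO and buffered [35S]GTPγS, giving DAMGO concentration–effect curves.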

[12] = target: T1, Mu-type opioid receptor; test: Displacement of [3H]diprenorphine from human mu opioid receptor expressed in C6 cells; format: cell-based
[13] = target: T3, Kappa-type opioid receptor; test: Displacement of [3H]diprenorphine from human recombinant kappa opioid receptor expressed in C6 cells; format: cell-based
[14] = target: T2, Delta-type opioid receptor; test: Displacement of [3H]diprenorphine from human recombinant delta opioid receptor expressed in C6 cells; format: cell-based

Sequence of Opioid receptor (mu and kappa) (Cavia porcellus) (P41144 whole entry, looked up): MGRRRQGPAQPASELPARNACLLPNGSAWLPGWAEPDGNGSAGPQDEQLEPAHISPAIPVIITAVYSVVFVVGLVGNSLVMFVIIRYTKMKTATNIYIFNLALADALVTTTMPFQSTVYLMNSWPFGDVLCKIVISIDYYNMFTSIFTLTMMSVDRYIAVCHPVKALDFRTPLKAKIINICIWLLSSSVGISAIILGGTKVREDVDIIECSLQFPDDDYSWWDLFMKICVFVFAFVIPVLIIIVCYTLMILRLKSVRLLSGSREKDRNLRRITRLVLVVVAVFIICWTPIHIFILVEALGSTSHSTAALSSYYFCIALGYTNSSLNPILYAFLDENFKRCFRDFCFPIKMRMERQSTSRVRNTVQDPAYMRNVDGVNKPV
Sequence of Opioid receptor (mu and kappa) (Cavia porcellus) (P97266 whole entry, looked up): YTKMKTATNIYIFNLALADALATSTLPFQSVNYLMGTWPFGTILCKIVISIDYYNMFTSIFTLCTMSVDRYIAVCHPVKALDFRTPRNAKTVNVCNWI
Sequence of Kappa-type opioid receptor (Cavia porcellus, UniProt P41144) (P41144 whole entry): as the sequence (P41144 whole entry, looked up) above
T2 sequence (P41143 whole entry): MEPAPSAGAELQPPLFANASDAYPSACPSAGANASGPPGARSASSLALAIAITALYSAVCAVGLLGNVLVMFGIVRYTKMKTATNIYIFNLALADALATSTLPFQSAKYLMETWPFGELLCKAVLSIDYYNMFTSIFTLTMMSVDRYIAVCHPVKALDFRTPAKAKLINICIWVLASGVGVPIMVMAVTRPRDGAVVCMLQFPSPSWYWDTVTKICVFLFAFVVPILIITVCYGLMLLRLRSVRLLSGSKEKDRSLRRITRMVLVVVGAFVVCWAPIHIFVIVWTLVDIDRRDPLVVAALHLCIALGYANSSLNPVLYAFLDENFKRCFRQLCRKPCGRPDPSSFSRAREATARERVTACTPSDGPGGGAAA
T1 sequence (P35372 whole entry): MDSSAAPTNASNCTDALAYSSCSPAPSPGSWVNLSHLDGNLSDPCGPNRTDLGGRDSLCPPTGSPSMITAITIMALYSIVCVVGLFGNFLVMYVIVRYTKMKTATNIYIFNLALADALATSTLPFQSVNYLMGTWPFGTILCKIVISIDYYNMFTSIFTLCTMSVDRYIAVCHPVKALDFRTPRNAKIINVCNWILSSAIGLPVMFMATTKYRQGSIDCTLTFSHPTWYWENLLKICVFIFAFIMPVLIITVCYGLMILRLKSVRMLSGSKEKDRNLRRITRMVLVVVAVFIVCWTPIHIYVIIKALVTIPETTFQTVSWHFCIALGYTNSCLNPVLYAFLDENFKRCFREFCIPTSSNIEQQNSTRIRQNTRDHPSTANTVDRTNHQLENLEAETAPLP
T3 sequence (P41145 whole entry): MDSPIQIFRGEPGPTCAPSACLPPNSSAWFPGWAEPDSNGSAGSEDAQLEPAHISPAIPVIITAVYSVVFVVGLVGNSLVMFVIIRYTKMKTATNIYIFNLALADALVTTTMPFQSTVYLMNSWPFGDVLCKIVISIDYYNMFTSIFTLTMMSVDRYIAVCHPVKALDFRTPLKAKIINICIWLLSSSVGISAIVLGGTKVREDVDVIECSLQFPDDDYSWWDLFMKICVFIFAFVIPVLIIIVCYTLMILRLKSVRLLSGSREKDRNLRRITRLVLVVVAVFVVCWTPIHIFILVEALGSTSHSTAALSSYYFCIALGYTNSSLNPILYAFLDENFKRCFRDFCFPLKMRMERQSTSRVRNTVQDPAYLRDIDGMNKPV
Sequence of Mu-type opioid receptor (Cavia porcellus, UniProt P97266) (P97266 whole entry): as the sequence (P97266 whole entry, looked up) above

Row | SMILES | IC50 [2] | Ki [3] | Ki [4] | Ki [5] | Activity ([1]; filed as antagonist) | further results
1 | O=C1CC[C@@]2(NCCc3ccc(Cl)cc3)[C@H]3Cc4ccc(O)c5c4[C@@]2(CCN3CC2CC2)[C@H]1O5 | 1.59 nM | 0.86 nM | 1.53 nM | 1.91 nM |  | Efficacy [1]: 34%; Activity ([1]; filed as partial agonist): Partial agonist
2 | COc1ccc2c3c1O[C@H]1C(=O)CC[C@@]4(NCCCCc5ccc(Cl)cc5)[C@@H](C2)N(CC2CC2)CC[C@]314 | 61.1 nM | 2.23 nM | 41.5 nM | 55.9 nM | Antagonist | 
3 | COc1ccc2c3c1O[C@H]1C(=O)CC[C@@]4(NC(=O)C/C=C/c5ccc(Cl)cc5)[C@@H](C2)N(CC2CC2)CC[C@]314 | 118 nM | 8.19 nM | 21.5 nM | 104 nM | Antagonist | 
4 | COc1ccc2c3c1O[C@H]1C(=O)CC[C@@]4(NCC/C=C/c5ccc(Cl)cc5)[C@@H](C2)N(CC2CC2)CC[C@]314 | 148 nM | 1.15 nM | 33.5 nM | 24.8 nM | Antagonist | 
5 | O=C(C/C=C/c1ccc(Cl)cc1)N[C@@]12CCC(=O)[C@@H]3Oc4c(O)ccc5c4[C@@]31CCN(CC1CC1)[C@@H]2C5 | 1.7 nM | 1.87 nM | 4.94 nM | 3.25 nM | Antagonist | 
6 | O=C1CC[C@@]2(NCCCCc3ccc(Cl)cc3)[C@H]3Cc4ccc(O)c5c4[C@@]2(CCN3CC2CC2)[C@H]1O5 | 0.67 nM | 0.96 nM | 5.27 nM | 2.18 nM | Antagonist | 
7 | O=C(CCCc1ccc(Cl)cc1)N[C@@]12CCC(=O)[C@@H]3Oc4c(O)ccc5c4[C@@]31CCN(CC1CC1)[C@@H]2C5 | 1.37 nM | 1.34 nM | 2.95 nM | 3.85 nM | Antagonist | 
8 | COc1ccc2c3c1O[C@H]1C(=O)CC[C@@]4(NC(=O)/C=C/c5ccc(Cl)cc5)[C@@H](C2)N(CC2CC2)CC[C@]314 | 7.16 nM |  |  |  | Antagonist | 
9 | COc1ccc2c3c1O[C@H]1C(=O)CC[C@@]4(NC/C=C/c5ccc(Cl)cc5)[C@@H](C2)N(CC2CC2)CC[C@]314 |  |  |  |  |  | Ratio Ki [6]: 63.6; Ratio Ki [7]: 76.6; Ki [8]: 0.7 nM; Ki [9]: 53.6 nM
10 | O=C1CC[C@@]2(NCCCc3ccc(Cl)cc3)[C@H]3Cc4ccc(O)c5c4[C@@]2(CCN3CC2CC2)[C@H]1O5 | 0.02 nM |  |  |  | Antagonist | Ratio Ki [6]: 8.5; Ratio Ki [7]: 14.6; Ki [8]: 0.13 nM; Ki [9]: 1.9 nM
11 | COc1ccc2c3c1O[C@H]1C(=O)CC[C@@]4(NC/C=C/Cc5ccc(Cl)cc5)[C@@H](C2)N(CC2CC2)CC[C@]314 | 96.8 nM | 6.76 nM | 25.9 nM | 94.9 nM | Antagonist | 
12 | O=C(CCc1ccc(Cl)cc1)N[C@@]12CCC(=O)[C@@H]3Oc4c(O)ccc5c4[C@@]31CCN(CC1CC1)[C@@H]2C5 | 0.03 nM |  |  |  | Antagonist | Ratio Ki [6]: 15; Ratio Ki [7]: 16.2; Ki [8]: 0.04 nM; Ki [9]: 0.65 nM
13 | O=C(Cc1ccc(Cl)cc1)N[C@@]12CCC(=O)[C@@H]3Oc4c(O)ccc5c4[C@@]31CCN(CC1CC1)[C@@H]2C5 | 2.41 nM | 0.73 nM | 1 nM | 1.51 nM |  | Efficacy [1]: 29%; Activity ([1]; filed as partial agonist): Partial agonist; Activity [10]: 10
14 | COc1ccc2c3c1O[C@H]1C(=O)CC[C@@]4(NC(=O)/C=C/Cc5ccc(Cl)cc5)[C@@H](C2)N(CC2CC2)CC[C@]314 |  | 8.07 nM | 25.2 nM | 242 nM | Antagonist | 
15 | COc1ccc2c3c1O[C@H]1C(=O)CC[C@@]4(NC(=O)CCc5ccc(Cl)cc5)[C@@H](C2)N(CC2CC2)CC[C@]314 | 0.76 nM |  |  |  | Antagonist | Ratio Ki [6]: 21.2; Ratio Ki [7]: 27.1; Ki [8]: 0.24 nM; Ki [9]: 6.5 nM
16 | O=C(/C=C/c1ccc(Cl)cc1)N[C@@]12CCC(=O)[C@@H]3Oc4c(O)ccc5c4[C@@]31CCN(CC1CC1)[C@@H]2C5 [CLOCINNAMOX] | 0.19 nM |  |  |  | Antagonist | Activity [11]: Active
17 | COc1ccc2c3c1O[C@H]1C(=O)CC[C@@]4(NCCc5ccc(Cl)cc5)[C@@H](C2)N(CC2CC2)CC[C@]314 | 63 nM | 1.33 nM | 13.1 nM | 33.8 nM |  | Efficacy [1]: 39%; Activity ([1]; filed as partial agonist): Partial agonist
18 | COc1ccc2c3c1O[C@H]1C(=O)CC[C@@]4(NCCCc5ccc(Cl)cc5)[C@@H](C2)N(CC2CC2)CC[C@]314 | 1.66 nM |  |  |  | Antagonist | Ratio Ki [6]: 53; Ratio Ki [7]: 133; Ki [8]: 0.59 nM; Ki [9]: 78.6 nM
19 | O=C1CC[C@@]2(NCC/C=C/c3ccc(Cl)cc3)[C@H]3Cc4ccc(O)c5c4[C@@]2(CCN3CC2CC2)[C@H]1O5 | 1.17 nM | 1 nM | 3.69 nM | 2.1 nM | Antagonist | 
20 | COc1ccc2c3c1O[C@H]1C(=O)CC[C@@]4(NC(=O)Cc5ccc(Cl)cc5)[C@@H](C2)N(CC2CC2)CC[C@]314 | 88.7 nM | 2.64 nM | 2.59 nM | 51.9 nM |  | Efficacy [1]: 39%; Activity ([1]; filed as partial agonist): Partial agonist
21 | O=C1CC[C@@]2(NC/C=C/c3ccc(Cl)cc3)[C@H]3Cc4ccc(O)c5c4[C@@]2(CCN3CC2CC2)[C@H]1O5 |  |  |  |  |  | Ki [12]: 0.32 nM; Ki [13]: 0.91 nM; Ki [14]: 0.63 nM
22 | COc1ccc2c3c1O[C@H]1C(=O)CC[C@@]4(O)[C@@H](C2)N(CC2CC2)CC[C@]314 | 1000 nM | 85.6 nM | 128 nM | 272 nM | Antagonist | 
23 | O=C1CC[C@@]2(NC/C=C/Cc3ccc(Cl)cc3)[C@H]3Cc4ccc(O)c5c4[C@@]2(CCN3CC2CC2)[C@H]1O5 | 3.35 nM | 1.89 nM | 3.72 nM | 6.65 nM | Antagonist | 
24 | COc1ccc2c3c1O[C@H]1C(=O)CC[C@@]4(NC(=O)CCCc5ccc(Cl)cc5)[C@@H](C2)N(CC2CC2)CC[C@]314 | 79.9 nM | 3.88 nM | 7.51 nM | 89.4 nM | Antagonist | 
